From PubChem BioAssay
Shown are actives, neighbours in structure and some others; about 3.7% of the full set was active somewhere.
KCNK3 inh: human KCNK3 channel inhibition, primary screen; O14649; CHO-KCNK3 thallium flux, FluxOR fluorescence; hits give low values; B-score at 10 µM; 0.84% of 340,000 active; AID 602410;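 active = B-score under library mean minus 4 SD, starting fluorescence ratio at most library mean plus 5 SD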;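 also: more negative B-score means stronger inhibition of thallium flux through KCNK3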
KCNQ1 block: inhibitors of human KCNQ1 potassium channel; P51787; CHO-K1 KCNQ1, FluxOR thallium flux fluorescence; hits give high values; B-score at 10 µM; 1.3% of 310,000 active;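 active = compounds whose thallium flux B-score, printed positive for inhibition, exceeds three library SD while starting fluorescence stays within three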;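 also: channel opened by potassium depolarization with thallium stimulus after 20 min compound exposure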
Target sequence (P51787 whole entry, looked up): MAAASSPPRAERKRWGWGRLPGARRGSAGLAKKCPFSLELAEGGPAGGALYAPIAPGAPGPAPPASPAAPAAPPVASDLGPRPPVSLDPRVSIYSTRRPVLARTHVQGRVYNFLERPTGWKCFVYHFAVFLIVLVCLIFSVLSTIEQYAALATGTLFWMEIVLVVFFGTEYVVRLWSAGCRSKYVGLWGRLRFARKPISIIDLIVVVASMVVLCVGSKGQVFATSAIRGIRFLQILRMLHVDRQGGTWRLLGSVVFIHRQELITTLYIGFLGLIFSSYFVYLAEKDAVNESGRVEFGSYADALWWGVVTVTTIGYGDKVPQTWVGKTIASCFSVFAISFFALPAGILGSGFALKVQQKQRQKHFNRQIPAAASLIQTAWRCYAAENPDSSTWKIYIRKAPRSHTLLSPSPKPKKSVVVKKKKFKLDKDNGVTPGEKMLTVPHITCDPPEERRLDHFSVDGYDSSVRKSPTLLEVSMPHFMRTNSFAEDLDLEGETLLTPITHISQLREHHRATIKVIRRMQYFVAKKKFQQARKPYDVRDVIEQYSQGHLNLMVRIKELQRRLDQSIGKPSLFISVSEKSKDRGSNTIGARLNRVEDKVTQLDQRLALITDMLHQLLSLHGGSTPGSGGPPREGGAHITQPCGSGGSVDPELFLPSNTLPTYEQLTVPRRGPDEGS
KCNK9 inh: human KCNK9 channel inhibition; Q9NPC2; HEK293 KCNK9, FluxOR thallium flux fluorescence; hits give low values; B-score at 10 µM; 1.2% of 310,000 active;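 active = ratio B-score over 3 SD below the library mean, with starting fluorescence within 5 SD of its mean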;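 also: negative B-score means less thallium flux so channel inhibition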
KCNQ1 pot: potentiators or activators of human KCNQ1 potassium channel; 0.35% of 310,000 active; P51787; CHO-K1 KCNQ1, thallium flux FluxOR fluorescence; hits give high values; B-score at 10 µM;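 active = fluorescence ratio B-score, a plate-corrected score, at least three library SD, with initial intensity B-score within 5 SD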
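assay system = KCNQ1-transfected CHO-K1 cells | medium = assay buffer with matched DMSO | probe or stimulus = depolarizing K+/Tl+ stimulus, K2SO4 and Tl2SO4 each 12.5 mM in 5x stock | dosing = single dose | incubation = dye 90 min, compound 20 min, room temperature | detection = kinetic FluxOR fluorescence, 10 s baseline plus 110 s post-stimulus | evaluation = ratio B score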
hERG protect: hERG (human) protection from proarrhythmic block | activation (rescue from dofetilide block), less the hit threshold, % at 10 µM | 0.51% of 310,000 active | CHO-hERG, FluxOR thallium flux, dofetilide IC70 present | Q12809;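 active = activation above the mean of controls blocked by dofetilide plus 5 SD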;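 also: thallium influx through hERG after potassium depolarization seen as dye fluorescence rise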
Kir21 block: Kir2.1 (mouse) channel inhibition | P35561 | HEK293-Kir2.1, FluxOR thallium flux fluorescence; hits give low values | B-score at 10 µM | 0.85% of 310,000 active | AID 1672;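 active = fluorescence ratio B-score at or below minus 3 SD of library scores, with starting-brightness B-score within 2 SD, cut at about -4.2 in these data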;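 also: channel flux triggered by added potassium and thallium sulfate stimulus; B-score of peak minus minimum fluorescence over baseline after thallium stimulus; more negative B-score means stronger Kir2.1 block with less thallium influx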
* = called active by the depositor; i = inactive; nt = no result shown.

SMILES | KCNK3 inh | KCNQ1 block | KCNK9 inh | KCNQ1 pot | hERG protect | Kir21 block
CCOC(=O)C1(CCCc2ccccc2)CCN(C(=O)CSC)CC1 | i | i | i | i | -5 | -1.5
CN(C)C(CNC(=O)c1ccc(C(F)(F)F)cc1)c1ccco1 (stereo unspecified) | i | i | i | i | -7 | 0.48
COc1ccccc1C(=O)NC(CCSC)C(=O)NCCCn1nc(C)cc1C (stereo unspecified) | i | i | i | i | -9 | 0.72
CCC(=O)N1N=C(c2cccs2)CC1c1ccc(C)cc1 (stereo unspecified) | i | i | i | i | 5.1* | 0.8
CC(C)Nc1nc(Oc2ccc(Cl)cc2Cl)cc(C(F)(F)F)n1 | i | 7* | i | i | -10 | 1.6
CC(C)(C)C(=O)NC(=S)NNC(=O)C(c1ccccc1)c1ccccc1 | i | i | i | 31* | -8 | -1.4
COc1ccc(NC(=O)C(=O)NNC(=O)COc2ccc(OC)cc2)cc1 | i | i | i | i | 7.8* | 0.74
C[C@H](NC(=O)CCCOc1ccc(Cl)cc1Cl)c1nnc2ccccn12 | i | i | i | i | -7 | -3.2
CCOc1ccc(/C=C/C(O)=C2/C(=O)NC3(C)CC2c2ccccc2O3)cc1OC (stereo unspecified) | i | i | i | i | -2 | -0.65
COc1cc(CNC(C)(C)CO)cc(Br)c1OCc1ccc(Cl)cc1 | i | i | i | i | -21 | -4.8*
Cc1ccc(CN2CCC(C(=O)Nc3cccc(-c4cccc(F)c4)c3)CC2)o1 | i | i | i | i | -17 | -5.1*
CCCSc1nc(C)cc(C)c1S(C)(=O)=O | i | i | i | i | -4 | 1.3
C=CCn1c(=O)c(C(=O)NCCc2ccccc2)c(O)c2ccccc21 | i | 6* | i | i | -3 | -0.42
COc1ccc(C2=NN(C(=O)CN3CCCCC3)C(c3ccc(C)cc3)C2)cc1 (stereo unspecified) | i | 6* | i | i | -10 | -1.6
C=CCn1c(=NC(=O)C2COc3ccccc3O2)sc2cccc(OC)c21 (stereo unspecified) | i | i | -7.4* | i | -13 | 1.6
O=C1COc2ccc3ccccc3c21 | i | i | i | i | -10 | 0.89
CN(CC(O)CN)CC(O)CN1CCCCC1 (stereo unspecified) | i | i | i | i | 5.7* | -0.29
Cc1cc(C(=O)CCC(=O)N(C)CC(=O)Nc2ccc(OC(F)(F)F)cc2)c(C)s1 | i | nt | nt | nt | nt | nt
Cc1cc(C)nc(SSc2nc(C)cc(C)n2)n1 | i | i | i | i | 5.6* | 0.03
Cc1nc(SCC(=O)c2ccccc2)c(C#N)c(-c2ccco2)c1C(=O)NCc1ccco1 | i | 6* | i | i | -14 | 0.21
COc1ccccc1N1CCN(C(c2ccccc2Cl)c2nnnn2C(C)(C)C)CC1 (stereo unspecified) | i | nt | nt | nt | nt | nt
Cc1ccn2c(=O)nc(SCC(=O)NC3CCCC3)nc2c1 | i | i | i | i | -12 | -0.17
COC1Cc2ccccc2N(C(N)=O)c2ccccc21 (stereo unspecified) | i | i | i | i | -8 | -1.1
O=C(Cc1cccc2ccccc12)Nc1ccccc1 | i | i | i | i | -7 | -1.1
COc1ccc(OCC(O)CN2CCc3ccccc3C2)cc1 (stereo unspecified) | i | i | i | i | -2 | 2.3
SMILES | KCNK3 inh | KCNQ1 block | KCNK9 inh | KCNQ1 pot | hERG protect | Kir21 block
CC(C)CN1C(=O)c2ccc(C(=O)Nc3ccccc3C(=O)O)cc2C1=O | i | i | i | i | -9 | -0.32
CC(O)CNCc1ccc(-c2ccccc2)cc1 (stereo unspecified) | i | i | i | i | -8 | 0.15
Cc1ccc(C)c(N2CCN(CCCNC(=O)Cn3cccc3C(=O)c3ccccc3C)CC2)c1 | i | i | i | i | -27 | -7.4*
Cn1c(CO)cnc1S(=O)(=O)Cc1c(Cl)cccc1Cl | i | i | i | i | -6 | 0
O=C(NCCCl)Nc1ccccc1OCCOc1ccccc1NC(=O)NCCCl | i | i | -7* | i | -9 | 1.1
Cc1ccc(CNCCCSc2nc(C)cc(C)n2)cc1 | i | i | i | i | -5 | -4.9*
COc1ccccc1NS(=O)(=O)c1ccc(O)c(C(N)=O)c1 | i | i | i | i | 2 | -4.2*
O=C(c1nc2ccccn2c1CN1CCC(Cc2ccccc2)CC1)N1CCCC1 | i | i | i | i | -10 | 0
Cc1csc(Sc2ccc(S(=O)(=O)N3CCCC3)cn2)n1 | i | i | i | i | -8 | -1.4
CCOc1ccc(-c2cc(N3C(=O)Nc4ccccc4N3O)n[nH]2)cc1 | i | i | i | i | -2 | 0.18
CC(C)c1nc(N2CCN(C(=O)c3ccco3)CC2)c(C#N)c2c1COC(C)(C)C2 | i | i | i | i | -21 | -2.1
CCN(CC(=O)Nc1ccccc1OC)C(=O)c1cc(-c2ccccc2)nn1-c1ccccc1 | i | 7* | i | i | -21 | -0.35
CCCC(=O)Nc1c2c(nc3ccccc13)N(c1ccccc1)CC2 | -9.3* | i | i | i | -3 | 0.23
Cc1cccc(CNc2ccc(S(=O)(=O)N3CCCCC3)cc2)c1 | -9.9* | nt | nt | nt | nt | nt
CCOC(=O)[C@@H]1[C@H]2COc3ccccc3[C@@H]2N2C(=O)N(c3ccccc3)C(=O)[C@@]12C | i | i | i | i | -6 | 0.93
CC(C)C(=O)Nc1ccc(NC(=O)CCc2ccccc2)cn1 | i | i | i | i | 9.1* | 0.6
S=C(NCCNCc1ccccc1)NC1CCCCC1 | nt | i | -7.1* | i | -15 | 2.1
CCCN(CCC)C1=CC(=[N+]2CCCC2)CC(C)(C)C1 | i | 6* | i | i | -12 | -4
CC(=O)Nc1ccc(NC(=O)C(C)OC(=O)CSc2ccc(Br)cc2C)cc1 (stereo unspecified) | i | i | i | i | -7 | -0.43
CCCCC(=O)Nc1nc(C)c(-c2csc(Nc3cc(OC)ccc3OC)n2)s1 | i | i | -7.8* | i | -21 | -1.4
CCOC(=O)c1ccc2c(c1)n(CC)c(/C=C/Nc1ccccc1)[n+]2CC | i | 13* | i | i | -25 | -0.22
Oc1c(Cl)cc(Cl)cc1C(C#Cc1ccccc1)N1CCOCC1 (stereo unspecified) | i | i | -7.1* | i | -11 | -1.2
CC(=O)Oc1ccc(C(=O)NCc2ccc3c(c2)OCO3)cc1 | i | i | i | i | -11 | 0.8
Cc1ccc(CN2C(=O)c3ccccc3NC2c2cc(Br)ccc2O)cc1 (stereo unspecified) | i | 13* | i | i | -13 | 0.03
